Measurements pooled from the literature.
Target: Serine/threonine-protein kinase 26 (STK26, Homo sapiens, UniProt Q9P289)

| Compound | test | setting | remaining binding |
| --- | --- | --- | --- |
| C[C@@H](c1ccc(-n2cnc3c(N)ncnc32)cc1)N1CCc2nn(C)c(Cc3ccccc3)c2C1=O | binding, competition with immobilised ligand | 0.1 µM | 88% |
| CN1CCN(c2ccc(Nc3nccc(-c4ccccc4)n3)cc2C(F)(F)F)CC1 | binding | 10 µM | 81% |
| O=C(c1ccc(Nc2ncc(Cl)c(-c3cc4ccccc4s3)n2)cc1)N1CCC(N2CCCC2)CC1 | binding, competition with immobilised ligand | 1 µM | 66% |
| COc1cnc(Nc2cccc(S(N)(=O)=O)c2)nc1N1CCN(c2ccccc2)CC1 | binding, competition with immobilised ligand | 1 µM | 78% |
| O=C(c1ccc(Nc2nccc(-c3cc4ccccc4s3)n2)cc1)N1CCC(N2CCCC2)CC1 | binding, competition with immobilised ligand | 1 µM | 99% |
| CN([C@@H]1CCc2c(CC(=O)O)c3ccccc3n2C1)S(=O)(=O)c1ccc(F)cc1 | cell-free assay, competition with immobilised ligand | 1 µM | 79% |
| CCN1CCN(Cc2ccc(C(=O)Nc3ccc(C)c(Oc4ccc5c(c4)CC(=O)N5)c3)cc2C(F)(F)F)CC1 | binding, competition with immobilised ligand | 1 µM | 100% |
| CS(=O)(=O)N1CCCC(NC(=O)[C@H](CCC2CCCCC2)NC(=O)c2ccc(CNC(=O)c3cnc4ccccn34)cc2)C1 (some centres unmarked) | cell-free assay, competition with immobilised ligand | 0.1 µM | 100% |
| C=CC(=O)N1CCC(C(=O)NCC(=O)N2CCN(c3nc(-c4cnc(N)nc4C(F)F)nc(N4CCOCC4)n3)CC2)CC1 | binding, competition with immobilised ligand | 1 µM | 100% |
| CC(=O)c1c(NS(C)(=O)=O)c2cc(-c3ccc(Cl)cc3)c(-c3ccc(Cl)cc3Cl)nc2n(C)c1=O | cell-free assay, competition with immobilised ligand | 1 µM | 84% |
| COc1ncc2cc3ccccc3nc2c1C#N | cell-free assay, competition with immobilised ligand | 5 µM | 100% |
| O=C(NCCCN1CCOCC1)c1ccc(Nc2ncc(Cl)c(-c3ccc(Cl)s3)n2)cc1 | binding, competition with immobilised ligand | 1 µM | 16% |
| O=C(NCC1CCOCC1)c1n[nH]cc1NC(=O)c1c(F)cccc1F | binding, competition with immobilised ligand | 1 µM | 77% |
| CN([C@@H]1CCc2c(CC(=O)O)c3cc(S(C)(=O)=O)ccc3n2C1)S(=O)(=O)c1ccc(F)cc1 | cell-free assay, competition with immobilised ligand | 1 µM | 77% |
